Experimental data from ChEMBL document CHEMBL1141911, “Discovery and SAR studies of a novel series of noncovalent cathepsin S inhibitors” (Bioorg Med Chem Lett, 2005).

Key:
JY [1] = assay: Inhibitory concentration against Ii degradation in human JY cells; assay type: functional, cell-based
Outline: (§1)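 Inhibition of invariant chain (Ii) cleavage was measured in human JY cells, an antigen-presenting line. IC50 values are the mean of at least 3 runs.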

[2] = Binding affinity against alpha-1A adrenergic receptor
Cathepsin S = Cathepsin S (Homo sapiens, UniProt P25774); assay: Inhibitory concentration against cathepsin S
JY [3] = assay: Inhibitory concentration against Ii degradation in human JY cells (range IC50 = 0.6-0.8 uM); assay type: functional, cell-based; outline: as §1

Chain of Cathepsin S (P25774 whole entry): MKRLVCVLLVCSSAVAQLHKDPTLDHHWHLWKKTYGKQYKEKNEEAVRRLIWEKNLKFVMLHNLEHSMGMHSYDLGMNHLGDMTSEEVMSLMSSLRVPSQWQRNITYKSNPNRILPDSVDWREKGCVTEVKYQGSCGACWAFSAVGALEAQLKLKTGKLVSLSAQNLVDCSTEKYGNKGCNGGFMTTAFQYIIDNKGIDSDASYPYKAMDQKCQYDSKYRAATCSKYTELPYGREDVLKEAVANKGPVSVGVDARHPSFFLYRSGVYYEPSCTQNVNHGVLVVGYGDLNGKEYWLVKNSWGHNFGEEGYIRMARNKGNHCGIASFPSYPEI

Row | SMILES | IC50 (Cathepsin S) [nM] | other results
1 | N#Cc1ccccc1N1CCN(CC(Cn2nc(-c3ccc(I)cc3)c3c2CCN(C(N)=O)C3)OC(N)=O)CC1 (stereo unspecified) |  | IC50 (JY [1]): 880 nM; Ki [2]: 12 nM
2 | CCCCn1c(=O)n(C2CCN(CC(O)Cn3nc(-c4ccc(Cl)c(C)c4)c4c3CCN(C(C)=O)C4)CC2)c2ccccc21 (stereo unspecified) | 140 | 
3 | CC(=O)N1CCc2c(c(-c3ccc(C(F)(F)F)cc3)nn2C[C@@H](O)CN2CCC(n3c(O)nc4ccc(Cl)cc43)CC2)C1 | 200 | 
4 | CC(=O)N1CCc2c(c(-c3ccc(Cl)c(C)c3)nn2CC(O)CN2CCC(n3c(=O)[nH]c4ccccc43)CC2)C1 (stereo unspecified) | 130 | 
5 | CC(=O)N1CCc2c(c(-c3ccc(Cl)cc3)nn2CC(O)CN2CCN(C(c3ccc(F)cc3)c3ccc(F)cc3)CC2)C1 (stereo unspecified) | 1000 | 
6 | CC(=O)N1CCc2c(c(-c3ccc(Cl)c(C)c3)nn2C[C@H](O)CN2CCC(n3c(=O)[nH]c4ccc(Cl)cc43)CC2)C1 | 350 | 
7 | COc1ccc2c(c1)[nH]c(=O)n2C1CCN(CC(O)Cn2nc(-c3ccc(Br)cc3)c3c2CCN(C(C)=O)C3)CC1 (stereo unspecified) | 140 | 
8 | Cn1c(=O)n(C2CCN(CCCn3nc(-c4ccc(Br)cc4)c4c3CCN(S(C)(=O)=O)C4)CC2)c2ccccc21 | 140 | 
9 | CC(=O)N1CCc2c(c(-c3ccc(I)cc3)nn2CC(O)CN2CCN(c3ccccc3C#N)CC2)C1 (stereo unspecified) |  | IC50 (JY [1]): 3900 nM
10 | CC(=O)N1CCc2c(c(-c3ccc(Cl)cc3)nn2CC(O)CN2CCC(n3c(=O)[nH]c4ccccc43)CC2)C1 (stereo unspecified) | 460 | 
11 | CC(=O)N1CCc2c(c(-c3ccc(I)cc3)nn2CC(O)CN2CCC(n3c(=O)[nH]c4ccc(F)cc43)CC2)C1 (stereo unspecified) | 230 | 
12 | CC(=O)N1CCc2c(c(-c3ccc(Br)cc3)nn2CC(O)CN2CCC(n3c(=O)[nH]c4cccc(C)c43)CC2)C1 (stereo unspecified) | 210 | 
13 | CC(=O)N1CCc2c(c(-c3ccc(Cl)c(C)c3)nn2CC(O)CN2CCC(n3c(=O)n(C)c4ccccc43)CC2)C1 (stereo unspecified) | 500 | 
14 | N#Cc1ccccc1N1CCN(CC(O)Cn2nc(-c3ccc(I)cc3)c3c2CCN(C(N)=O)C3)CC1 (stereo unspecified) |  | IC50 (JY [1]): 1300 nM; Ki [2]: 36 nM
15 | CCn1c(=O)n(C2CCN(CC(O)Cn3nc(-c4ccc(Cl)c(C)c4)c4c3CCN(C(C)=O)C4)CC2)c2ccccc21 (stereo unspecified) | 310 | 
16 | CC(=O)N1CCc2c(c(-c3ccc(C(F)(F)F)cc3)nn2C[C@H](O)CN2CCC(n3c(O)nc4ccc(Cl)cc43)CC2)C1 | 180 | 
17 | Cn1c(=O)n(C2CCN(CCCn3nc(-c4ccc(Cl)c(Cl)c4)c4c3CCN(S(C)(=O)=O)C4)CC2)c2cc(Cl)ccc21 | 150 | 

Continued by falling IC50 (Cathepsin S), values first:

Row | IC50 (Cathepsin S) [nM] | SMILES | other results
18 | 120 | CC(=O)N1CCc2c(c(-c3ccc(I)cc3)nn2CC(O)CN2CCC(n3c(=O)[nH]c4ccccc43)CC2)C1 (stereo unspecified) | 
19 | 110 | CC(=O)N1CCc2c(c(-c3ccc(C(F)(F)F)cc3)nn2CC(O)CN2CCC(n3c(=O)n(C)c4ccccc43)CC2)C1 (stereo unspecified) | 
20 | 110 | CC(=O)N1CCc2c(c(-c3ccc(Br)cc3)nn2CC(O)CN2CCC(n3c(=O)[nH]c4cc(Cl)c(Cl)cc43)CC2)C1 (stereo unspecified) | 
21 | 100 | CC(=O)N1CCc2c(c(-c3ccc(C(F)(F)F)cc3)nn2CC(O)CN2CCC(n3c(=O)[nH]c4ccccc43)CC2)C1 (stereo unspecified) | 
22 | 100 | CC(=O)N1CCc2c(c(-c3ccc(Cl)c(C)c3)nn2CC(O)CN2CCC(n3c(=O)n(C(C)C)c4ccccc43)CC2)C1 (stereo unspecified) | 
23 | 100 | Cn1c(=O)n(C2CCN(CCCn3nc(-c4ccc(C(F)(F)F)cc4)c4c3CCN(S(C)(=O)=O)C4)CC2)c2cc(Cl)ccc21 | IC50 (JY [3]): 800 nM
24 | 100 | CC(=O)N1CCc2c(c(-c3ccc(Cl)c(C)c3)nn2CC(O)CN2CCC(n3c(=O)[nH]c4cc(C)ccc43)CC2)C1 (stereo unspecified) | 
25 | 80 | Cn1c(=O)n(C2CCN(CC(O)Cn3nc(-c4ccc(C(F)(F)F)cc4)c4c3CCN(S(C)(=O)=O)C4)CC2)c2cc(Cl)ccc21 (stereo unspecified) | 
26 | 80 | CC(=O)N1CCc2c(c(-c3ccc(Br)cc3)nn2CC(O)CN2CCC(n3c(=O)[nH]c4ccccc43)CC2)C1 (stereo unspecified) | 
27 | 60 | Cc1cc(-c2nn(CC(O)CN3CCC(n4c(=O)[nH]c5ccccc54)CC3)c3c2CN(S(C)(=O)=O)CC3)ccc1Cl (stereo unspecified) | 
28 | 60 | CS(=O)(=O)N1CCc2c(c(-c3ccc(C(F)(F)F)cc3)nn2CC(O)CN2CCC(n3c(=O)[nH]c4ccc(Cl)cc43)CC2)C1 (stereo unspecified) | 
29 | 50 | Cn1c(=O)n(C2CCN(CCCn3nc(-c4ccc(Cl)c(Cl)c4)c4c3CCN(S(C)(=O)=O)C4)CC2)c2ccccc21 | 
30 | 50 | CS(=O)(=O)N1CCc2c(c(-c3ccc(Br)cc3)nn2CC(O)CN2CCC(n3c(=O)[nH]c4ccc(Cl)cc43)CC2)C1 (stereo unspecified) | 
31 | 50 | CS(=O)(=O)N1CCc2c(c(-c3ccc(Br)cc3)nn2CCCN2CCC(n3c(=O)[nH]c4ccccc43)CC2)C1 | 
32 | 50 | CS(=O)(=O)N1CCc2c(c(-c3ccc(C(F)(F)F)cc3)nn2CC(O)CN2CCC(n3c(=O)[nH]c4ccccc43)CC2)C1 (stereo unspecified) | 
33 | 50 | CS(=O)(=O)N1CCc2c(c(-c3ccc(C(F)(F)F)cc3)nn2CCCN2CCC(n3c(=O)[nH]c4ccccc43)CC2)C1 | 
